Measured values: ChEMBL document CHEMBL1122443, “Synthesis and antitumor evaluation of selected 5,6-disubstituted 1(2)H-indazole-4,7-diones” (1983)
The source made the active and inactive calls. The rule behind the calls is not given here.

Legend:
Mus musculus [1] = assay: Anti tumor activity in mice bearing lymphocytic leukemia P-388 at 2 mg/kg; format: functional
Summary of the method: (§1)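 Male BDF1 mice (20–23 g) were inoculated ip with 1 × 10⁶ P-388 leukemia cells on day 0. Compound was given ip once daily on days 1–14 in 0.05% Tween 80 vehicle, with a vehicle control group and 5-fluorouracil as positive control. Activity was scored as % T/C, average days survived treated/control, with >125% taken as significant.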

Mus musculus [2] = assay: Average days survived for treated / average days survived for control at 3 (mg/kg); 10.2/9.2; format: functional
Mus musculus [3] = assay: Antitumor activity in CF1 mice bearing Ehrlich ascites carcinoma measured as percent ascrit packed cell volume at 5 mg/kg; format: functional
Summary of the method: (§2)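 Male CF1 mice (22–25 g) received 2 × 10⁶ Ehrlich carcinoma cells ip on day 0. Dosing was ip daily on days 1–8, with sacrifice on day 9. Ascites fluid volume per mouse and ascrit (packed cell volume) were measured for each group. Vehicle was 0.05% Tween 80, or 5% absolute EtOH in 0.05% Tween 80, used for both compound and control. 6-Mercaptopurine was the positive control.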

Mus musculus [4] = assay: Antitumor activity in CF1 mice bearing Ehrlich ascites carcinoma measured as percentage inhibition at 0.5 mg/kg; IA= inactive; format: functional, organism-based; set-up: dose 0.5 mg/kg
Summary of the method: (§3)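 In the Ehrlich ascites model, male CF1 mice (22–25 g) received 2 × 10⁶ cells ip on day 0 and compound ip on days 1–8, with a vehicle of 0.05% Tween 80 ± 5% EtOH. Ascites volume and ascrit were taken on day 9. % inhibition = 100 − [(vol × ascrit, treated)/(vol × ascrit, control)], with >80% taken as significant.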

Mus musculus [5] = assay: Antitumor activity in CF1 mice bearing Ehrlich ascites carcinoma measured as percentage inhibition at 5 mg/kg; format: functional
Summary of the method: (§4)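 Ehrlich ascites model in male CF1 mice (22–25 g): 2 × 10⁶ cells ip on day 0, ip dosing days 1–8, kill on day 9. Percent inhibition = 100 − [(treated volume × treated ascrit)/(control volume × control ascrit)]. Greater than 80% was taken as significant. Vehicle was 0.05% Tween 80, alone or with 5% absolute EtOH. 6-Mercaptopurine was the positive control.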

Mus musculus [6] = assay: Anti tumor activity in mice bearing lymphocytic leukemia P-388 at 0.5 mg/kg; format: functional; summary of the method: as §1
Mus musculus [7] = assay: Antitumor activity in CF1 mice bearing Ehrlich ascites carcinoma measured as ascites volume at 5 mg/kg; format: functional; summary of the method: as §2
Mus musculus [8] = assay: Average days survived for treated / average days survived for control at 1 (mg/kg); 13.3/9.2; format: functional
Mus musculus [9] = assay: Average days survived for treated / average days survived for control at 0.5 (mg/kg); 10.5/9.2; format: functional
Mus musculus [10] = assay: Anti tumor activity in mice bearing lymphocytic leukemia P-388 at 3 mg/kg; format: functional; summary of the method: as §1
Mus musculus [11] = assay: Anti tumor activity in mice bearing lymphocytic leukemia P-388 at 10 mg/kg; Toxic; format: functional, organism-based; set-up: dose 10 mg/kg; summary of the method: as §1
Mus musculus [12] = assay: Average days survived for treated / average days survived for control at 5 (mg/kg); 11/9.2; format: functional
Mus musculus [13] = assay: Antitumor activity in CF1 mice bearing Ehrlich ascites carcinoma measured as survivors on day 9 at 5 mg/kg; 6/6; format: functional
Mus musculus [14] = assay: Average days survived for treated / average days survived for control at 2 (mg/kg); 12.6/9.2; format: functional
Mus musculus [15] = assay: Antitumor activity in CF1 mice bearing Ehrlich ascites carcinoma measured as survivors on day 9 at 1 mg/kg; 6/6; format: functional
Mus musculus [16] = assay: Anti tumor activity in mice bearing lymphocytic leukemia P-388 at 1 mg/kg; format: functional; summary of the method: as §1
Mus musculus [17] = assay: Antitumor activity in CF1 mice bearing Ehrlich ascites carcinoma measured as percent ascrit packed cell volume at 0.5 mg/kg; format: functional
Summary of the method: (§5)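 CF1 male mice (22–25 g) were inoculated ip with 2 × 10⁶ Ehrlich cells on day 0 and treated ip on days 1–8 in 0.05% Tween 80 or 5% EtOH/0.05% Tween 80 vehicle. On day 9 the mice were sacrificed, and the ascrit (packed cell volume) of the ascites fluid was determined.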

Mus musculus [18] = assay: Anti tumor activity in mice bearing lymphocytic leukemia P-388 at 5 mg/kg; format: functional; summary of the method: as §1
Mus musculus [19] = assay: Antitumor activity in CF1 mice bearing Ehrlich ascites carcinoma measured as ascites volume at 1 mg/kg; format: functional
Summary of the method: (§6)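 Ehrlich ascites cells (2 × 10⁶) were implanted ip in male CF1 mice (22–25 g) on day 0. Dosing was ip on days 1–8 in 0.05% Tween 80 or 5% EtOH/0.05% Tween 80, with vehicle controls. Mice were killed on day 9, and ascites fluid volume per mouse was measured.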

Mus musculus [20] = assay: Antitumor activity in CF1 mice bearing Ehrlich ascites carcinoma measured as percent ascrit packed cell volume at 1 mg/kg; format: functional; summary of the method: as §5
Mus musculus [21] = assay: Antitumor activity in CF1 mice bearing Ehrlich ascites carcinoma measured as ascites volume at 0.5 mg/kg; format: functional; summary of the method: as §6
Mus musculus [22] = assay: Antitumor activity in CF1 mice bearing Ehrlich ascites carcinoma measured as percentage inhibition at 1 mg/kg; format: functional; summary of the method: as §3
Mus musculus [23] = assay: Antitumor activity in CF1 mice bearing Ehrlich ascites carcinoma measured as survivors on day 9 at 0.5 mg/kg; 5/6; format: functional
Mus musculus [24] = assay: Antitumor activity in CF1 mice bearing Ehrlich ascites carcinoma measured as percentage inhibition at 10 mg/kg; format: functional; summary of the method: as §3
Mus musculus [25] = assay: Average days survived for treated / average days survived for control at 1 (mg/kg); 10.8/9.2; format: functional
Mus musculus [26] = assay: Antitumor activity in CF1 mice bearing Ehrlich ascites carcinoma measured as percent ascrit packed cell volume at 10 mg/kg; format: functional; summary of the method: as §5
Mus musculus [27] = assay: Antitumor activity in CF1 mice bearing Ehrlich ascites carcinoma measured as survivors on day 9 at 10 mg/kg; 5/6; format: functional
Mus musculus [28] = assay: Antitumor activity in CF1 mice bearing Ehrlich ascites carcinoma measured as survivors on day 9 at 5 mg/kg; 5/5; format: functional
Mus musculus [29] = assay: Antitumor activity in CF1 mice bearing Ehrlich ascites carcinoma measured as ascites volume at 10 mg/kg; format: functional; summary of the method: as §6
Mus musculus [30] = assay: Antitumor activity in CF1 mice bearing Ehrlich ascites carcinoma measured as survivors on day 9 at 12 mg/kg; 0/6; format: functional
Mus musculus [31] = assay: Average days survived for treated / average days survived for control at 1 (mg/kg); 11/9.2; format: functional
Mus musculus [32] = assay: Anti tumor activity in mice bearing lymphocytic leukemia P-388 at 10 mg/kg; format: functional
Summary of the method: (§7)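 Male BDF1 mice (20–23 g) inoculated ip with 1 × 10⁶ P-388 lymphocytic leukemia cells on day 0. Test agents were given ip once daily on days 1–14, with 0.05% Tween 80 as vehicle for treated and control groups. Read-out is %T/C, the mean days survived by treated over control. Values above 125% were counted as significant. 5-Fluorouracil was the positive control.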

Mus musculus [33] = assay: Antitumor activity in CF1 mice bearing Ehrlich ascites carcinoma measured as percentage inhibition at 6 mg/kg; format: functional; summary of the method: as §4
Mus musculus [34] = assay: Anti tumor activity in mice bearing lymphocytic leukemia P-388 at 15 mg/kg; format: functional; summary of the method: as §7
Mus musculus [35] = assay: Anti tumor activity in mice bearing lymphocytic leukemia P-388 at 12 mg/kg; format: functional; summary of the method: as §7
Mus musculus [36] = assay: Antitumor activity in CF1 mice bearing Ehrlich ascites carcinoma measured as percent ascrit packed cell volume at 6 mg/kg; format: functional; summary of the method: as §2
Mus musculus [37] = assay: Anti tumor activity in mice bearing lymphocytic leukemia P-388 at 20 mg/kg; format: functional; summary of the method: as §7
Mus musculus [38] = assay: Average days survived for treated / average days survived for control at 15 (mg/kg); 9.2/9.2; format: functional
Mus musculus [39] = assay: Average days survived for treated / average days survived for control at 12 (mg/kg); 9/9.2; format: functional
Mus musculus [40] = assay: Antitumor activity in CF1 mice bearing Ehrlich ascites carcinoma measured as ascites volume at 6 mg/kg; format: functional; summary of the method: as §2
Mus musculus [41] = assay: Average days survived for treated / average days survived for control at 10 (mg/kg); 12.6/9.2; format: functional
Mus musculus [42] = assay: Average days survived for treated / average days survived for control at 5 (mg/kg); 10.9/9.2; format: functional
Mus musculus [43] = assay: Antitumor activity in CF1 mice bearing Ehrlich ascites carcinoma measured as survivors on day 9 at 6 mg/kg; 5/6; format: functional
Mus musculus [44] = assay: Average days survived for treated / average days survived for control at 20 (mg/kg); 3.6/9.2; format: functional

O=C1C(N2CC2)=C(Cl)C(=O)c2n[nH]cc21
T/C (Mus musculus [1]): 137%
Average survival (days) (Mus musculus [2]): 10.2
packed cell volume (Mus musculus [3]): 49.4%
inhibition (Mus musculus [4]): inactive
inhibition in vivo at 5 mg/kg (Mus musculus [5]): 92.5%
T/C (Mus musculus [6]): 114%
ascites volume (Mus musculus [7]): 0.15 ml mouse-1
Average survival (days) (Mus musculus [8]): 13.3
Average survival (days) (Mus musculus [9]): 10.5
T/C (Mus musculus [10]): 111%
T/C (Mus musculus [11]): Toxic
Average survival (days) (Mus musculus [12]): 11
Survivors (Mus musculus [13]): 6
Average survival (days) (Mus musculus [14]): 12.6
Survivors (Mus musculus [15]): 6
T/C (Mus musculus [16]): 145%
packed cell volume (Mus musculus [17]): 44%
T/C (Mus musculus [18]): 120%
ascites volume (Mus musculus [19]): 0.32 ml mouse-1
packed cell volume (Mus musculus [20]): 5.8%
ascites volume (Mus musculus [21]): 0.38 ml mouse-1
inhibition in vivo at 1 mg/kg (Mus musculus [22]): 95%
Survivors (Mus musculus [23]): 5

Cn1cc2c(n1)C(=O)C(Cl)=C(N1CC1)C2=O
packed cell volume (Mus musculus [3]): 36.2%
inhibition in vivo at 5 mg/kg (Mus musculus [5]): 83.7%
ascites volume (Mus musculus [7]): 0.7 ml mouse-1
inhibition in vivo at 10 mg/kg (Mus musculus [24]): 96.3%
Average survival (days) (Mus musculus [25]): 10.8
packed cell volume (Mus musculus [26]): 8.4%
Survivors (Mus musculus [15]): 6
Survivors (Mus musculus [27]): 5
Survivors (Mus musculus [28]): 5
T/C (Mus musculus [16]): 117%
ascites volume (Mus musculus [19]): 0.8 ml mouse-1
ascites volume (Mus musculus [29]): 0.44 ml mouse-1
Survivors (Mus musculus [30]): 0
packed cell volume (Mus musculus [20]): 12.7%
inhibition in vivo at 1 mg/kg (Mus musculus [22]): 72.9%

O=C1C(Cl)=C(Cl)C(=O)c2[nH]ncc21
Average survival (days) (Mus musculus [31]): 11
T/C (Mus musculus [32]): 137%
packed cell volume (Mus musculus [3]): 4.5%
inhibition in vivo at 5 mg/kg (Mus musculus [5]): 98.6%
T/C (Mus musculus [6]): 114%
ascites volume (Mus musculus [7]): 0.48 ml mouse-1
Average survival (days) (Mus musculus [9]): 10.5
inhibition in vivo at 6 mg/kg (Mus musculus [33]): 85.4%
T/C (Mus musculus [34]): 104%
T/C (Mus musculus [35]): 98%
packed cell volume (Mus musculus [36]): 24.1%
Survivors (Mus musculus [28]): 5
T/C (Mus musculus [37]): 39%
Average survival (days) (Mus musculus [38]): 9.2
T/C (Mus musculus [16]): 120%
Average survival (days) (Mus musculus [39]): 9
ascites volume (Mus musculus [40]): 0.6 ml mouse-1
T/C (Mus musculus [18]): 118%
Average survival (days) (Mus musculus [41]): 12.6
Average survival (days) (Mus musculus [42]): 10.9
Survivors (Mus musculus [43]): 5
Average survival (days) (Mus musculus [44]): 3.6
